A selection: hits, their analogues and other compounds. The true share with any hit is near 1.6%.
NCF1 inh: blocks human p47phox regulatory protein of NADPH oxidases. 0.53% of 220,000 active. inhibition, % at 24.7 µM. p47phox/p22phox peptide binding, fluorescence polarization, 2 h
Target sequence (P14598 whole entry, looked up): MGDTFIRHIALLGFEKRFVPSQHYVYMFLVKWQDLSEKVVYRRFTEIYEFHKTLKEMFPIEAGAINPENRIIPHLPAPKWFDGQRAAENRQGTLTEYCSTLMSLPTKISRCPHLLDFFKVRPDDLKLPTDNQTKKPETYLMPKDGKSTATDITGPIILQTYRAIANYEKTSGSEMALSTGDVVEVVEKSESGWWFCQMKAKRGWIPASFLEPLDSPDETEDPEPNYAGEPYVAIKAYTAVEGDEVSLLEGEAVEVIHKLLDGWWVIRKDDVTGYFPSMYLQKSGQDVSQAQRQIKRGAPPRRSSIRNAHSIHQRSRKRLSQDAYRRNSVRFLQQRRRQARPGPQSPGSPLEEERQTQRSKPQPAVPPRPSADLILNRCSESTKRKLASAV
p97 ATPase inh: inhibitors of human p97 ATPase; P55072; 0.42% of 220,000 active; AID 1481; recombinant p97 ATPase, Kinase-Glo ATP luminescence, 3 h; inhibition, % at 8 µM; in the data active = inhibition above about 15%
eIF4E 4G PPI: inhibitors of eIF4E and eIF4G interaction in translation initiation; P63073+Q04637; TR-FRET eIF4E-eIF4GI(517-606) binding, 2 h; inhibition, % at 21.7 µM; 0.37% of 220,000 active; AID 782
SUMO HTRF inh: SUMOylation inhibition; HTRF SUMOylation assay, SAE1/SAE2 + UBC9, in vitro; inhibition, % at 35 µM; 0.36% of 290,000 active; AID 2006; in the data active = inhibition above about 50%, passing the limit was not always enough
Target sequence (P63279 whole entry, looked up): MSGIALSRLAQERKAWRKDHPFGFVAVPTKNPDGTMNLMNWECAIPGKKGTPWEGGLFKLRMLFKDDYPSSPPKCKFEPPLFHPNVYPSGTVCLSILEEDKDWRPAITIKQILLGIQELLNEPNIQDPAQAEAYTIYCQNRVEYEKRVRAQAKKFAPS
14-3-3 Bad inh: disrupts binding of bovine 14-3-3 zeta to phospho-Bad peptide. P63103. TR-FRET 14-3-3zeta/Dy647-pBad peptide displacement, 1 h. inhibition, % at 21.7 µM. 0.71% of 220,000 active. AID 781;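 active = inhibition above about 70%, limit read from the data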
Tb MetRS inh: blocks T. brucei methionyl-tRNA synthetase activity | purified T. brucei MetRS, ATP depletion, Kinase-Glo luminescence | inhibition, % at 11.9 µM | 0.4% of 360,000 active | AID 624268;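 active = inhibition above a per-plate cutoff of the control wells' mean inhibition plus 3 SD, cut at about 5.5% in these data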
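Material – parasite MetRS enzyme · Medium – HEPES-MgCl2-KCl buffer plus DTT, spermine, BSA, pyrophosphatase · Reagent – ATP, methionine and E. coli bulk tRNA substrates · Times – 15 min enzyme-compound preincubation, 2 h reaction, 10 min detection, 25 °C · Measured by – luminescence of leftover ATP · Evaluation – percent inhibition relative to median high and low control wells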
Numbers stand for hits; - = inactive; . = no result shown; [ ] = another dose, or the depositor's remark.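 The calls were made as follows, unless noted: active = inhibition above about 30% (limit read from the data); inactive = the rest.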

SMILES	NCF1 inh	p97 ATPase inh	eIF4E 4G PPI	SUMO HTRF inh	14-3-3 Bad inh	Tb MetRS inh
C#CCOCCOCCOCCNc1nc(N2CCN(C(=O)Cn3cc(CCCN=C(N)N)nn3)CC2)nc(N2CCN(C(=O)[C@H](CCCCN)n3cc(CC(C)O)nn3)CC2)n1 (some centres undefined)	.	.	.	.	.	-
O=C(N/N=C/c1ccncc1)c1cccc(N/N=C/c2ccncc2)c1	-	-	-	-	-	-
C=CCc1ccccc1OCCCCN1CCCC1	-	-	-	-	79.2	-
Cc1cc(C)c(NC(=O)c2ccc3c(c2)CCN3S(C)(=O)=O)c(C)c1	.	.	.	-	.	-
O=c1cnn([C@@H]2O[C@H](CO)[C@@H](O)[C@H]2O)c(=O)[nH]1	-	-	94	-	-	-
CCCCNC(=O)c1nc(C2CCN(S(=O)(=O)c3ccc(C(F)(F)F)cc3)CC2)oc1-c1ccccc1	.	.	.	.	.	-
O=C(O)C1Nc2c(O)cc(Cl)c([N+](=O)[O-])c2C2C=CCC12 (centres undefined)	-	54	78	99	97	-
CN1C(=O)[C@@](O)(c2cn(C)c3ccccc23)c2cc(Br)ccc21	.	.	.	.	.	-
CCc1ccc2c(c1)C(=O)CCC2	.	.	.	.	.	-
CNS(=O)(=O)c1ccc(OC)c(-c2nnc3c4ccccc4c(C)nn23)c1	-	-	-	-	92	-
CC1CCN(C(C)C(=O)Nc2ccccc2-c2ccccc2)CC1 (centres undefined)	-	-	-	-	85	-
CCCC(c1nnnn1Cc1ccccc1)N1CCN(c2ccccc2OC)CC1 (centres undefined)	-	-	-	-	83.6	-
Cn1c(O)c(C2=c3ccccc3=NC2=O)[nH]c1=S	-	-	-	-	-	-
COc1cc2cc(C(=O)N[C@@H](Cc3ccccc3)C(=O)O)n(C)c2c(OC)c1OC	.	.	.	-	.	-
COc1ccc2nc(-n3c(O)c(C4=c5ccccc5=NC4=O)[nH]c3=S)sc2c1	-	-	52[fluorescence artefact?]	-	96[fluorescence artefact?]	-
C/C(CC(=O)NC1CCCC1)=N\NC(=O)C1CCCCC1	-	-	-	-	97	-
Cc1ccc(C(=O)c2coc3c2C(=O)C(=O)c2ccccc2-3)cc1	-	-	-	-	-	-
COc1cc(Br)cc(CN2CCN(C/C=C/c3ccccc3)CC2)c1O	-	-	-	-	-	-
Cc1sc2cc3c(c(C(=O)c4ccccc4)[n+]2c1C)-c1cccc2cccc-3c12	37	-	-	-	-	.
COc1ccccc1-c1nnc(NC(=O)c2ccc3c(c2)OCO3)s1	-	-	-	-	71	-
CN(C(=O)CSc1nc2scc(-c3ccccc3)c2c(=O)[nH]1)c1ccccc1	.	.	.	.	.	-
COc1ccc(C(=O)N2CCCc3ccccc32)cc1	-	-	-	-	88	-
CC1(C)CC(=O)c2sc(NS(=O)(=O)c3ccccc3)nc2C1	-	-	-	-	-	-
O=C(NNC(=O)c1cc2cc(Br)ccc2oc1=O)c1ccc(O)cc1	-	14.7	-	-	-	-
NS(=O)(=O)c1ccc(N/N=C/c2cn(-c3ccccc3)nc2-c2cccs2)c([N+](=O)[O-])c1	-	-	-	-	-	-
SMILES	NCF1 inh	p97 ATPase inh	eIF4E 4G PPI	SUMO HTRF inh	14-3-3 Bad inh	Tb MetRS inh
Cc1nnc(NC(=O)NC(C)N2C(=O)C3C4C=CC(C4)C3C2=O)s1 (centres undefined)	-	-	-	-	-	-
C#CCOCCOCCOCCNc1nc(N2CCN(C(=O)[C@H](CCCCN)n3cc(CC(C)O)nn3)CC2)nc(N2CCN(C(=O)[C@H](Cc3ccc(O)cc3)n3cc(CCO)nn3)CC2)n1 (some centres undefined)	.	.	.	.	.	-
CC1(C)CCN(Cc2ccccc2)C1CC#N (centres undefined)	-	-	-	-	71	-
Cc1ccc(C(=O)OCC(=O)c2ccc(S(=O)(=O)N3CCCCC3)cc2)o1	.	.	.	.	.	-
COc1cc(OC)c(-c2c3cc(O)c(=O)cc-3oc3cc(O)c(O)cc23)cc1OC	-	-	-	80	-	-
COc1ccc(O)c(CN2CCN(C/C=C/c3ccccc3)CC2)c1	-	-	-	-	73.8	-
O=c1oc2ccccc2c(O)c1/C=C1\C=Nc2ccccc21	46	-	-	-	-	-
Cc1cc(C(=O)Nc2ccc([N+](=O)[O-])cn2)cs1	.	.	.	-	.	-
Cc1ccc(OCc2nc(-c3ccccn3)n[nH]2)cc1	-	-	33.5[fluorescence artefact?]	-	-	-
CCOc1cc(NC(=O)C2CCCO2)c(OCC)cc1NC(C)=O (centres undefined)	103	-	-	-	-	-
COc1ccc([C@@H]2[C@@H]3C(=O)N(C(C)(C)C)C(=O)[C@@H]3[C@]3(C)C(=O)N(c4cccc(Br)c4)C(=O)N23)cc1	.	.	.	-	.	-
O=C1NC[C@H](CCCCN2CCN(Cc3ccccc3)C(=O)C2=O)N(Cc2ccccc2)C1=O	.	.	.	.	.	-
O=C(Nc1ccc(OC(F)(F)F)cc1)C1CCCN(S(=O)(=O)c2cccnc2)C1 (centres undefined)	-	-	-	-	82	-
CCc1ccc2nc(N3C(=O)c4oc5ccccc5c(=O)c4C3c3ccc(OC)c(OC)c3)sc2c1 (centres undefined)	38	-	-	-	-	.
CCOc1c(O)ccc(/C=C2\SC(=S)NC2=O)c1[N+](=O)[O-]	-	-	-	50	-	-
Cc1ccc(OCC(=O)Nc2c(C)ccc3nsnc23)cc1	.	.	.	-	.	-
CC(=O)Nc1nnc(SCc2ccc(F)cc2)s1	-	-	-	-	-	-
O=C(N/N=C/c1ccc(F)cc1)c1cccc(NC(=O)c2ccc(F)cc2)c1	.	.	.	-	.	-
COC(=O)/C(C#N)=C/c1ccc(OC(=O)c2ccccn2)cc1	-	-	-	-	-	-
OC(c1ccccc1)(c1nc(-c2cc(F)cc(F)c2)cs1)C(F)(F)F (centres undefined)	.	.	.	.	.	-
CC1(C)CC(=O)c2c(O)cc(OCc3ccc(Br)cc3)cc2O1	-	-	-	-	-	-
COc1ccc2cc3c(N)nn(C(=O)c4cccc(F)c4)c3nc2c1	-	-	75	-	-	-
O=C(Nc1ccc(N2C(=O)C3C4C=CC(C4)C3C2=O)cc1)Nc1cccnc1 (centres undefined)	-	-	-	56.1	-	-
O=C(N[C@@H](Cc1ccccc1)C(=O)O)c1ccc(C(F)(F)F)cc1	-	-	-	-	-	-
COc1c(C)oc2cc(O)ccc2c1=O	-	-	-	50	-	-
SMILES	NCF1 inh	p97 ATPase inh	eIF4E 4G PPI	SUMO HTRF inh	14-3-3 Bad inh	Tb MetRS inh
CCN(Cc1ccncc1)Cc1cn[nH]c1-c1ccc(OC)cc1F	-	-	-	-	-	-
CN(C)Cc1cc(C(C)(C)c2ccccc2)ccc1O	.	.	.	.	.	-
O=C(O)C1CCCCC1C(=O)NCc1cn2ccccc2n1 (centres undefined)	36	-	-	-	-	-
Cc1ccc(N(CC2CO2)S(=O)(=O)c2ccccc2[N+](=O)[O-])cc1 (centres undefined)	.	.	.	-	.	-
c1nc(SSc2ncnc3nc[nH]c23)c2[nH]cnc2n1	.	.	.	.	.	-
Fc1cccc2sc(N3CCCC3)nc12	-	-	-	-	-	-

Assay outcomes: PubChem BioAssay, several laboratories
